BaF3 tox: parental Ba/F3 cell viability inhibition, counter-screen for JAK2V617F inhibitor project, murine pro-B, CellTiter-Glo luminescence | CellTiter-Glo ATP luminescence | inhibition, % at 5.6 µM | actives 1.1% (n = 220,000) | AID 1486, 2009;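 active means inhibition above a per-campaign cutoff, the mean inhibition of all tested compounds plus 3 SD, cut at about 27% in these data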
Ba/F3 V617F tox: reduced viability of JAK2V617F-dependent Ba/F3 cells, primary screen, JAK2V617F inhibitor project, cell-based, Ba/F3 EpoR-JAK2V617F, luminescence; inhibition, % at 5.6 µM; ATP luminescence; actives 1.1% (n = 220,000);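 active means inhibition above the campaign mean plus 3 SD over all tested compounds, cut at about 24% in these data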;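 further: cytokine-independent growth of Ba/F3 cells driven by EpoR plus mutant JAK2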
b-catenin transl: modulators of beta-catenin nuclear translocation, primary screen, imaging, HeLa cells, immunofluorescence, high-content; AID 1665, 2009; actives 0.3% (n = 190,000); nuclear translocation activity, % at 5 µM;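 active means nuclear translocation activity above 50% at 5 µM, with a well cell count of 50 or more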;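 further: per-cell ratio of nuclear to cytoplasmic median beta-catenin stain intensity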
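Signal – beta-catenin immunofluorescence imaging with DAPI · Test system – human HeLa cell line · Dosing – 5 µM primary single dose, 0.1% DMSO, 0.02–20 µM confirmation series · Measure – % activation, nuclear-to-cytoplasmic median beta-catenin signal ratio per cell · Incubation – 24 h compound exposure at 37°C, 5% CO2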
MT stabilizer: microtubule stabilizers in HeLa cells, primary screen, imaging, high-content imaging | actives 0.83% (n = 200,000) | % tubulin-high responders, % at 10 µM | HeLa tubulin immunostaining HCS, 24 h; share of cells brighter than vehicle mean+2SD | AID 2205, 2009;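 active means plate Z-score above 3 for both tubulin-high and condensed-nucleus cell shares, with cell loss under 80%, at 10 µM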;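 further: anti alpha tubulin signal scored within the nucleus-defined area of each cell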
IEC-6 tox: cytotoxicity in IEC-6 intestinal epithelial cells, primary screen, cytotoxicity control for KLF5 inhibitor project, cell-based, luminescence; inhibition, % at 5 µM; AID 1825, 2009; actives 0.78% (n = 290,000); IEC-6 cytotoxicity, luminescence viability; in the data active means inhibition above about 22%
KLF5 inhibitor: KLF5 expression inhibitors, primary screen, DLD-1 cells, luminescence; DLD-1 KLF5 promoter-luciferase reporter; inhibition, % at 5 µM; actives 0.23% (n = 290,000); AID 1700, 2009;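 active means inhibition above a per-plate limit of that plate's mean compound inhibition plus 3 SD, cut at about 60% in these data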;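 further: higher means less KLF5 promoter-driven luciferase light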
A number is an active result; . = inactive; / = no result given. Compounds with a hit are over-represented: about 2.1% of the library has one in this group of screens.

SMILES	BaF3 tox	Ba/F3 V617F tox	b-catenin transl	MT stabilizer	IEC-6 tox	KLF5 inhibitor
Cc1cc(C(=O)N/N=C/c2ccco2)c2ccccc2n1	.	.	.	.	.	.
Cc1ccc(S(=O)(=O)NC(CC(=O)n2nc(C)cc2C)c2ccccc2)cc1 (configuration not stated)	.	.	/	.	.	.
Cc1[nH]c(=O)c(C#N)c(C)c1CCC(=O)NCc1cccc(C(F)(F)F)c1	/	/	/	/	.	.
N#CCSc1nc2ccccc2c2nc3ccccc3n12	49	63	.	.	.	.
CC1CCN(S(=O)(=O)c2cccc(C(=O)NC3CCCC3)c2)CC1	/	/	/	/	.	.
CC(C)=CCC/C(C)=C/CCC(C)NCCN1CCNCC1 (configuration not stated)	.	.	.	.	33.8	.
COc1ccc2cc(CN(CC3CCCO3)C(=S)Nc3ccccc3)c(=O)[nH]c2c1 (configuration not stated)	.	.	.	27	.	.
O=C1COc2ccc(N3C(=O)C=CC3=O)cc2N1	.	.	.	.	.	.
c1ccc(-c2ccc(C3=Nn4c(nnc4-c4cccs4)SC3)cc2)cc1	.	.	.	/	.	.
Cc1ccc(S(=O)(=O)NCC2CCCO2)cc1 (configuration not stated)	/	/	/	/	.	.
COc1ccc(NC(=O)N(Cc2cc3ccc(OC)cc3[nH]c2=O)CC2CCCO2)cc1 (configuration not stated)	.	.	.	13	.	.
Fc1ccc(-c2nnc3ccccn23)cc1	81	.	.	.	.	.
COc1ccccc1NC(=O)C(CC=C(Cl)Cl)C(C)=O (configuration not stated)	39.1	.	.	.	.	.
CCOc1ccc(CC(=O)NNC(=S)NC)cc1Br	.	.	.	/	.	.
C[C@H](NC(=O)c1nc[nH]c1C(=O)NCC(=O)OCc1ccccc1)c1ccccc1	/	/	/	/	.	.
O=[N+]([O-])c1ccc(Nc2ccccn2)c([N+](=O)[O-])c1	49.0	29.2	.	.	.	.
Cc1ccc[n+](CC(=O)/C=C2\N(C)c3ccccc3C2(C)C)c1	54	51	.	.	.	.
CCCc1nc2sc3c(SCC(=O)NCc4ccco4)ncnc3c2c2c1CCC2	.	.	77	15	.	.
C=CCOC(=O)C1=C(C)NC(SCC(N)=O)=C(C#N)C1c1ccc(C)cc1 (configuration not stated)	.	.	.	/	.	.
Nn1cnnc1N/N=C/c1cc(Br)cc(Br)c1O	.	.	.	.	30.6	.
Cc1c(NC(=O)COC(=O)C(c2ccc(Cl)cc2)C(C)C)c(=O)n(-c2ccccc2)n1C (configuration not stated)	97	.	/	.	.	.
O=C(c1ccccc1SCc1ccccc1)N1CCCCCC1	.	.	.	.	.	.
Cn1c(SCC(=O)Nc2ccc3c(c2)OCCO3)nnc1C1CC1	/	/	/	/	.	.
C1CCC(C(CC2CCCCN2)C2CCCCC2)CC1 (configuration not stated)	.	.	.	35	.	.
CCCCc1nc2sc3c(SCC(=O)NCc4ccco4)ncnc3c2c2c1CCC2	.	.	.	33	.	.
SMILES	BaF3 tox	Ba/F3 V617F tox	b-catenin transl	MT stabilizer	IEC-6 tox	KLF5 inhibitor
O=C(Cn1cnc2sc(-c3ccccc3)cc2c1=O)NCc1ccco1	.	.	.	27	.	.
CCOC(=O)CSC1=C(C#N)C(c2ccc(Cl)cc2)CC(=O)N1 (configuration not stated)	.	.	/	.	.	.
CC(=O)Nc1ccc2c(c1)C(=O)c1ccccc1C2=O	.	.	.	.	.	.
Cc1cc(OCC[N+]2(C)CCCCC2)nc2ccccc12	48	50	.	.	.	.
CCN(C1CCCCC1)S(=O)(=O)c1ccc(S(=O)(=O)NCCc2ccncc2)cc1	.	.	.	.	.	.
Cc1ccc(N/C=C/C(=O)c2sc(-c3ccccc3)nc2C)cc1	.	.	.	51	.	.
Cc1cccc(OCC(=O)Nc2ccc3c(c2)OCO3)c1C	.	.	.	.	.	.
Cc1ccc2c(c1)nnn2C1CCN(S(=O)(=O)c2ccc(C(=O)N(C)C)cc2)CC1	.	.	.	.	.	.
N#Cc1cc(N)c(Nc2ccccc2)cc1C#N	37	.	.	.	.	.
CC(=O)Nc1nnc(Cc2c[nH]c3ccccc23)s1	.	.	.	.	.	.
COC(=O)c1[nH]c2ccc(F)cc2c1NS(=O)(=O)c1ccc(OC)cc1	61.3	80.9	.	23.1	51.8	.
COc1cc(/C=C2\CC/C(=C\c3cc(OC)c(OC)c(OC)c3)C2=O)cc(OC)c1OC	.	.	/	.	.	.
Cc1ccc(Nc2cc(C)nn2-c2nc(C)cc(C)n2)cc1	.	.	.	.	30	.
N#Cc1c(C(F)(F)F)cc(-c2cccs2)nc1SCc1cccnc1	.	.	/	42.1	.	.
CCOC(=O)c1ccccc1N=N/C(C(C)=O)=C(/C)O	.	.	.	.	.	.
O=C(CNC1CCN(Cc2ccccc2)CC1)Nc1ccc(S(=O)(=O)N2CCCCC2)cc1	.	.	.	/	.	.
CCn1c2c(c(=N)c3c1CCC3)CCCC2	50.3	30.4	.	/	.	.
Cc1cccc(C(=O)N[C@H](C(=O)Nc2ccc(C)c(S(=O)(=O)N(C)C)c2)C(C)C)c1	.	.	.	.	.	.
COc1ccc(NC(=O)c2ccc(F)cc2)cc1S(=O)(=O)Nc1cc(C)ccc1Br	.	.	.	16	.	.
COc1ccc2c(c1)N(C(=O)CSc1n[nH]c(C)n1)C(C)(C)C=C2C	.	.	.	.	.	.
Cc1ccc(Nc2cc(C)nc(NCc3ccccc3)n2)cc1	.	.	.	30	.	.
Cc1ccc(Nc2n[nH]c(C)c2[N+](=O)[O-])cc1	.	.	.	.	.	.
Cc1ccc(C(C)C)c(OCc2nn(CC(=O)c3ccc(OC(F)F)cc3)c3[n+]2CCCCC3)c1	30	49	.	.	.	.
CCOc1ccc(NC(=O)Nc2cnccn2)cc1	.	.	.	.	.	.
CC(=O)c1ccc(S(=O)(=O)N(C)CC(=O)NCC2CCCCC2)cc1	/	/	/	/	.	.
CCN1/C(=C/C(C)=C/c2sc3ccccc3[n+]2CC)Sc2ccccc21	75	100	.	.	.	.
O=Cc1cc2ccccc2nc1SCc1ccc(Cl)c(Cl)c1	.	.	.	18	.	.
O=C1c2cccc3c([N+](=O)[O-])ccc(c23)C(=O)N1Cc1cccnc1	37	42	.	.	.	.
O=C(CSc1nccc(=O)[nH]1)Nc1cccc2ccccc12	/	/	/	/	.	.
C=CCn1c(=O)c(C(=O)NCCN(CC)CC)c(O)c2ccccc21	46.5	.	.	.	.	.

Compound activity (PubChem BioAssay)
